The nature of series [1]: Substrate activity at PYSOCA in human CMEC/D3 cells assessed as transporter-mediated drug uptake clearance assessed per mg protein at 37degC. Format: ADME, cell-based. The method in brief:
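Uptake by hCMEC/D3 cells followed over time at 37 °C or 4 °C. Clearance was calculated from the initial linear slope, expressed per mg protein. Mean ± S.E., n = 4.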

The nature of series [2]: Substrate activity at PYSOCA in human CMEC/D3 cells assessed as transporter-mediated drug uptake measured for 2 mins at 37degC in presence of pyrilamine. Format: ADME, cell-based.
Series [3] in a line: Substrate activity at PYSOCA in human CMEC/D3 cells assessed as transporter-mediated drug uptake measured for 2 mins at 37degC in presence of memantine. Format: ADME, cell-based.
For series [4], the target named is T1, Protein deacetylase HDAC6 (Mus musculus) (UniProt Q9Z2V5).
T1 sequence (whole entry): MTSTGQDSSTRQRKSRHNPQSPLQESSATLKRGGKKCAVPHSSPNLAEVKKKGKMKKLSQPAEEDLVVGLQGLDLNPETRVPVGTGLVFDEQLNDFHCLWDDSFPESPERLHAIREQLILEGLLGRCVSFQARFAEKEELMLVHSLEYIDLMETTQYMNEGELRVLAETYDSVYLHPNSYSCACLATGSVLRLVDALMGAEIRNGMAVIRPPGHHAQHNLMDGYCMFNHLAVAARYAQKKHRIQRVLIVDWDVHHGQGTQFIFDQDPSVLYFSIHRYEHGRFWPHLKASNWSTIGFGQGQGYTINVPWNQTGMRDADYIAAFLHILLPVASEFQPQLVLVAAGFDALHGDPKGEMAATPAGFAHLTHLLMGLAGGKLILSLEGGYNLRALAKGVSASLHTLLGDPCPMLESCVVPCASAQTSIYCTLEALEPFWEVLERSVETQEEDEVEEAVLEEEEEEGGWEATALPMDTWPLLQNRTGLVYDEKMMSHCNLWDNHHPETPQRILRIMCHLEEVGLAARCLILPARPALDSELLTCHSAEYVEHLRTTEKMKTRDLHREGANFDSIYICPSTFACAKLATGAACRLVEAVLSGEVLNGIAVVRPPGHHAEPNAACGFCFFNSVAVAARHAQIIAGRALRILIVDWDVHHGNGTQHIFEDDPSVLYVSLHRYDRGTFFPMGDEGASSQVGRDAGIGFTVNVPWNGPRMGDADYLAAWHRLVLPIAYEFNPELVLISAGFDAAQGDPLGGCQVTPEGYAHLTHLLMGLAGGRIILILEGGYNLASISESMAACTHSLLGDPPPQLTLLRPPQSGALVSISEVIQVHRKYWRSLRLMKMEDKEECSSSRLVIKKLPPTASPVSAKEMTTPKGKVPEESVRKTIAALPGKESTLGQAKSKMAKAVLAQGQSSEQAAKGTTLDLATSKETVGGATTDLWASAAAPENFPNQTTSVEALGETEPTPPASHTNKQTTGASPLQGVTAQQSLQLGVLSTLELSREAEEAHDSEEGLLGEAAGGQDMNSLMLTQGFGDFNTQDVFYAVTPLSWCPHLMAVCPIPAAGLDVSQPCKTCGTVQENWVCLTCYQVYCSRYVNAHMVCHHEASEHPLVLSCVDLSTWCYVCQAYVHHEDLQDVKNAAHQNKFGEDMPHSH
In words: Inhibition of mouse HDAC6 expressed in 293T cells at 100 uM using Ac-KGLGK(Ac)-MCA as substrate measured after 30 mins by fluorescence assay relative to control.

The target of series [5] is Histone deacetylase (Homo sapiens) (UniProt Q13547+O15379+Q9UBN7+Q92769+Q9UQL6+Q8WUI4+Q9BY41+Q96DB2+P56524+Q9UKV0+Q969S8). In words: Time-dependent inhibition of HDAC in human HeLaS3 cells assessed as increase in histone H3K9 acetylation at 10 uM by immunoblot analysis. It counts as cell-based. (A western blot detects proteins with antibodies after separation by electrophoresis.)

Series [6] deals with Histone deacetylase 3/Nuclear receptor corepressor 2 (HDAC3/NCoR2) (Homo sapiens, UniProt O15379). As to the kind of experiment: Inhibition of human full length C-terminal His-tagged HDAC3/N-terminal GST-tagged human NCOR2 (395 to 489 residues) co-expressed in baculovirus infected Sf9 insect cells using HDAC substrate 3 measured after 30 mins by fluorescence assay.
Another series concerns the target Histone deacetylase 2 (Homo sapiens, UniProt Q92769). As to the kind of experiment: Inhibition of recombinant human C-terminal FLAG-tagged HDAC2 expressed in baculovirus infected Sf9 insect cells using HDAC substrate 3 measured after 30 mins by fluorescence assay.
Series [7] has as its target T2, Histone deacetylase 8 (Homo sapiens) (UniProt Q9BY41).
T2 sequence (whole entry): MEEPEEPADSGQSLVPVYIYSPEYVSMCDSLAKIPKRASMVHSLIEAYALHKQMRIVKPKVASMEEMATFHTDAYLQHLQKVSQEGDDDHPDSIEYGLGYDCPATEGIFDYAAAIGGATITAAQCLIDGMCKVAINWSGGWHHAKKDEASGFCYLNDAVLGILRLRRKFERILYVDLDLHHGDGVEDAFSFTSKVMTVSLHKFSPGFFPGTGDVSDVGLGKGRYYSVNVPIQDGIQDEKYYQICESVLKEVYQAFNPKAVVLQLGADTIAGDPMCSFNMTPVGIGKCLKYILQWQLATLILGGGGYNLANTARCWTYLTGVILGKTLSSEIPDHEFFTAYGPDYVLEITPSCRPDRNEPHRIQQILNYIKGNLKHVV
As to the kind of experiment: Inhibition of recombinant human full length C-terminal His-tagged HDAC8 expressed in baculovirus infected insect cells at 30 uM using HDAC class 2a substrate measured after 30 mins by fluorescence assay relative to control.

Series [8] in a line: Substrate activity at PYSOCA in human CMEC/D3 cells assessed as Vmax for transporter-mediated drug uptake assessed per mg protein measured for 2 mins at 37degC. It counts as ADME, cell-based. The method in brief:
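Uptake by hCMEC/D3 cells measured over a range of concentrations at 37 °C for 2 min. Km and Vmax were obtained by fitting to Eq. 1. Mean ± S.E., n = 4.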

Series [9] is described as follows: Substrate activity at PYSOCA in human CMEC/D3 cells assessed as transporter-mediated drug uptake measured for 2 mins at 37degC in presence of metabolic inhibitor NaN3. It counts as ADME, cell-based. The method, boiled down:
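To deplete cellular ATP, hCMEC/D3 cells were pretreated with 0.1% NaN3 for 20 min. Uptake was then measured at 37 °C for 2 min. Mean ± S.E., n = 4.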

Series [10] concerns the target Histone deacetylase 4 (Homo sapiens) (UniProt P56524). In words: Inhibition of N-terminal GST tagged/C-terminal His tagged human recombinant HDAC4 (627 to 1084 residues) expressed in baculovirus infected insect cells at 30 uM using HDAC class 2a substrate measured after 30 mins by fluorescence assay relative to control.
A short description of series [11]: Substrate activity at PYSOCA in human CMEC/D3 cells assessed as transporter-mediated drug uptake measured for 1 min at 37degC in presence of NH4Cl under intracellular alkalization condition. Format: ADME, cell-based. The method, boiled down:
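hCMEC/D3 cells were pretreated in transport buffer with or without 30 mM NH4Cl. Uptake was then measured at 37 °C for 1 min with or without 30 mM NH4Cl (Control, Pre and Acute conditions). Mean ± S.E., n = 4.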

Calls of active or inactive are those of the source. The calls are words filed in the database; no cut-off is given here.

Broadly, the inhibition is how much of the control response was suppressed. The term IC50 denotes the concentration needed to halve the response being measured. For orientation: Vmax means the top rate of the reaction or transport when substrate is in excess.

Histone deacetylase 3/Nuclear receptor corepressor 2 (HDAC3/NCoR2), sequence (O15379 whole entry, the tested form may be a part): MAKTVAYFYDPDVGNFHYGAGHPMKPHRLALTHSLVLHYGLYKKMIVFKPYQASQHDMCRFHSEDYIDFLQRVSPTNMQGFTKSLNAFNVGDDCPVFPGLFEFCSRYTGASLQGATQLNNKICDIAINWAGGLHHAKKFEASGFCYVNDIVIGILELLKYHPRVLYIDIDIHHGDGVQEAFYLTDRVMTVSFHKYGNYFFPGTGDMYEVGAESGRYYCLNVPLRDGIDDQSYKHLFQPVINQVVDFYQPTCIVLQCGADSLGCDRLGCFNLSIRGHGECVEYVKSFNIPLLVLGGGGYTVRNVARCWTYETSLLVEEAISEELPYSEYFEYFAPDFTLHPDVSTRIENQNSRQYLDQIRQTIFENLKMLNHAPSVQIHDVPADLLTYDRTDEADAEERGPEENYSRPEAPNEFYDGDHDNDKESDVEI
Histone deacetylase 3/Nuclear receptor corepressor 2 (HDAC3/NCoR2), sequence (Q9Y618 whole entry, further chain, the tested form may be a part): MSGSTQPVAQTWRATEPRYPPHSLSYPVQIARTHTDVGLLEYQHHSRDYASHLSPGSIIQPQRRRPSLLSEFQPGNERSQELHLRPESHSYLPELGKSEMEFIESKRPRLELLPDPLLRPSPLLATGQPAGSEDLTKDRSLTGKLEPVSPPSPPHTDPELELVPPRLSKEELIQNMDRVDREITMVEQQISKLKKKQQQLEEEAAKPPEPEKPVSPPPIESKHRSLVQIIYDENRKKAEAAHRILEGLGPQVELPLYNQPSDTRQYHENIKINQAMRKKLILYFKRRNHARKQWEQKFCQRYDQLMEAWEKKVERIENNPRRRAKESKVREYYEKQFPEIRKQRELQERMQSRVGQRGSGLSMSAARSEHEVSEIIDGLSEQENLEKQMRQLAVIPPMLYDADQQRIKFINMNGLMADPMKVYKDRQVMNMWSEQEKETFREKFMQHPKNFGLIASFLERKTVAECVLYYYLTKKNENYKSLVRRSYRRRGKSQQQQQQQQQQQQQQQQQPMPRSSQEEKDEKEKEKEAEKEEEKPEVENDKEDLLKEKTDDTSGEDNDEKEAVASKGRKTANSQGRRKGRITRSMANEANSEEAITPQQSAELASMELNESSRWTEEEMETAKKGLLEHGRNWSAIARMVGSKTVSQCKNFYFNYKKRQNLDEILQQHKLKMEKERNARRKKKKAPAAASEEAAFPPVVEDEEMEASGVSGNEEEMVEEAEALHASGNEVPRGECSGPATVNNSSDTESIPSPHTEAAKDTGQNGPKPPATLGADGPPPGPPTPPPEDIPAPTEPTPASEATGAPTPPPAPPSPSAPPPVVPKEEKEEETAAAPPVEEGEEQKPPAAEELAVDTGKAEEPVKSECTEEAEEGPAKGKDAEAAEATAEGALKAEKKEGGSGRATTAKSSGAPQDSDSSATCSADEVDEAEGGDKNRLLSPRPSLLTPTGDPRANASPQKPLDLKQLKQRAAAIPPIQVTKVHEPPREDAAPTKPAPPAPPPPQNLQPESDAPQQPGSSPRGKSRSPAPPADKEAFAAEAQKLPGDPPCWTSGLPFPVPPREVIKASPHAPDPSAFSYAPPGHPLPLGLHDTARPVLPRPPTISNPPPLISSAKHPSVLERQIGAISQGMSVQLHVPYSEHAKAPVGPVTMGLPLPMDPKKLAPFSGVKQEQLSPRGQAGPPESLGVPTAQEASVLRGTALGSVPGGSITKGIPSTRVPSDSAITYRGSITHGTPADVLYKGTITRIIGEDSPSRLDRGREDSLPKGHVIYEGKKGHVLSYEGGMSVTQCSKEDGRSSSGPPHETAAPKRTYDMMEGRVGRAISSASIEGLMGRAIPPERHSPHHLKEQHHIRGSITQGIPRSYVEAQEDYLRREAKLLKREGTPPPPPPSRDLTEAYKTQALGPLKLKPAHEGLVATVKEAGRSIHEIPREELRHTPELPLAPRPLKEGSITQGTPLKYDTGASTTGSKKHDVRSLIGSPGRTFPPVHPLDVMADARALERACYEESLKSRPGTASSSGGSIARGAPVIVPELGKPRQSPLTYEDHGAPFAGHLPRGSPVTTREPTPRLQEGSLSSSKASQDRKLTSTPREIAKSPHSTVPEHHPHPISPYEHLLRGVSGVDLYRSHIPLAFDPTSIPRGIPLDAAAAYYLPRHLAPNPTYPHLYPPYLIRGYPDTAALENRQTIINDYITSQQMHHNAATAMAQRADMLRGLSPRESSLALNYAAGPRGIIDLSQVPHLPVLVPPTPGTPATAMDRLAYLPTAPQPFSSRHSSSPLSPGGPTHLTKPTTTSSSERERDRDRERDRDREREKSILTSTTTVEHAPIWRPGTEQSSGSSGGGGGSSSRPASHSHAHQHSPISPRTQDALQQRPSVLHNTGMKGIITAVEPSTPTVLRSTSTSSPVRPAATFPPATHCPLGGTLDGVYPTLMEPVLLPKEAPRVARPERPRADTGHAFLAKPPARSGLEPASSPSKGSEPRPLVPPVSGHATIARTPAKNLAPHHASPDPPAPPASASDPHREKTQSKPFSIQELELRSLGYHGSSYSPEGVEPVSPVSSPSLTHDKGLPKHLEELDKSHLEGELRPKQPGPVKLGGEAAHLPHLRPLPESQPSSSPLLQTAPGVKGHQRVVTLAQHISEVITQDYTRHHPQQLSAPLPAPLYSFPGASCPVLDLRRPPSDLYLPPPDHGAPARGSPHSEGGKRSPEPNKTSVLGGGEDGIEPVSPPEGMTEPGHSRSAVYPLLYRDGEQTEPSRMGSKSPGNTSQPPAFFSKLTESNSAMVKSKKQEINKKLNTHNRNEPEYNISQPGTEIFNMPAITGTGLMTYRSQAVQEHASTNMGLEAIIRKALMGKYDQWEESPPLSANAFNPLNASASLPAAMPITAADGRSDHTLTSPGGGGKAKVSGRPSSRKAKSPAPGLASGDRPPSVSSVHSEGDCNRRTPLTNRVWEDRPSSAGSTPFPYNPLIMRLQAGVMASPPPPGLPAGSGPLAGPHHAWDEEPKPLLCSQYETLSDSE
Histone deacetylase 2, sequence (Q92769 whole entry): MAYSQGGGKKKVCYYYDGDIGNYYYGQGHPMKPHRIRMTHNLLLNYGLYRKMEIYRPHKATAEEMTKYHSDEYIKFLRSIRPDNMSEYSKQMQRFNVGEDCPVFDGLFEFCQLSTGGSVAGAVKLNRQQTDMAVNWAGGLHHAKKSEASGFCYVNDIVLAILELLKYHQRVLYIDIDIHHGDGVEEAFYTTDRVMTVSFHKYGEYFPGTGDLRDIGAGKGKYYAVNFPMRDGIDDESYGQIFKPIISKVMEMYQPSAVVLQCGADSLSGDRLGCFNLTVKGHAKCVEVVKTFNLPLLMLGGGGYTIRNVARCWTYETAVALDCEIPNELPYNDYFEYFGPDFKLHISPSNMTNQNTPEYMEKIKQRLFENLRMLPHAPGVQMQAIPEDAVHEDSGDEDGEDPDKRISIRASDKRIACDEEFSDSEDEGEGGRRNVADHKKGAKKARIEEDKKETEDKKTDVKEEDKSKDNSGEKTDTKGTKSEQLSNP
Histone deacetylase 4 (Homo sapiens), sequence (P56524 whole entry, the tested form may be a part): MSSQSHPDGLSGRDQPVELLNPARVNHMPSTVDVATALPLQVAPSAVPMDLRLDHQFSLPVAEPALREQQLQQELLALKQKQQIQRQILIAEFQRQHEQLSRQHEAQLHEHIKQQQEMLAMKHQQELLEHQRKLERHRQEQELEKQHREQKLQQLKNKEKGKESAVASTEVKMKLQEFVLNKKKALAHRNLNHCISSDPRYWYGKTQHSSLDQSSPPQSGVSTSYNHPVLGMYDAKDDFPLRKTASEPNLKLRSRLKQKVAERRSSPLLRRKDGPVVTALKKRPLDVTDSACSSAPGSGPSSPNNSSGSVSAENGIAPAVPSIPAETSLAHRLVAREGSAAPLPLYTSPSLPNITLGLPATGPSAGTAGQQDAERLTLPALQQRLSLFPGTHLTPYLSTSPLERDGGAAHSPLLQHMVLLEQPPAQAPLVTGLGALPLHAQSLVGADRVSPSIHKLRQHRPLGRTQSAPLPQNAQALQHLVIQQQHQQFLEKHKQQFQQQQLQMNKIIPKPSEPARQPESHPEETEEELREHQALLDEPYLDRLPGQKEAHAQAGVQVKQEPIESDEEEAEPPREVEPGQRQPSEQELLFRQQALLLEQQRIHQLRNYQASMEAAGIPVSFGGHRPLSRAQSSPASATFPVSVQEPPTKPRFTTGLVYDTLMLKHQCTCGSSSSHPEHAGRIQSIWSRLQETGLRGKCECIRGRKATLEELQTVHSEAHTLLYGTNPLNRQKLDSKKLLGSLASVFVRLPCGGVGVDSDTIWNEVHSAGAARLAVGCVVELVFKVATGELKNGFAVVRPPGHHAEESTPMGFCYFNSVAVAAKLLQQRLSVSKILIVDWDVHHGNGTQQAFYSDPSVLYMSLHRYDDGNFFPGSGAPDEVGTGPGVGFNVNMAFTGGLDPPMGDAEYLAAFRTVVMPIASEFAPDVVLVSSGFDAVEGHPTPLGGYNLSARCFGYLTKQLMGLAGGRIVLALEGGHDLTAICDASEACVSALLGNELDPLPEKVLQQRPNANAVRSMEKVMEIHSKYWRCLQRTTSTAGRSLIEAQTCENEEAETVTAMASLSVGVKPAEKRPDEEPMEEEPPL

Take `COc1ccc(CN(CCN(C)C)c2ccc(C(=O)Nc3ccccc3N)cn2)cc1`: in [1], the CL is 107 µL/min. For the same molecule, the Activity entry in series [2], in series [3], in [9] and in [11] was “Not Active” each time. In addition, the inhibition was 11% in series [4], under 10% in series [7] and under 10% in series [10]. The TDI result in series [5] is “Active”. Besides, the concentration for half-maximal inhibition (IC50) in series [6] was determined as 12 µM; on Histone deacetylase 2 it was 5.5 µM. Besides, the Vmax in series [8] is reported as 5.17 nmol/min.

The values are drawn from ChEMBL document CHEMBL4196230, “Design, Synthesis, and Blood-Brain Barrier Transport Study of Pyrilamine Derivatives as Histone Deacetylase Inhibitors” (ACS Med Chem Lett, 2018).
